Our source for the MIC and inhibition values is ChEMBL document CHEMBL1250546, “Synthesis of non-purine analogs of 6-aryl-9-benzylpurines, and their antimycobacterial activities. Compounds modified in the imidazole ring” (Bioorg Med Chem, 2010).

Holding throughout (assay type): functional
Experiment [1] has as its system Mycobacterium tuberculosis. The experiment can be described thus: Antibacterial activity against multidrug-resistant Mycobacterium tuberculosis H37Rv carrying luxAB incubated for 10 days under low oxygen followed by 28 hrs normoxic recovery by low-oxygen-recovery assay. In a few lines:
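Low-oxygen-recovery assay using low-oxygen-adapted M. tuberculosis H37Rv luxAB, which carries a luciferase reporter, in 7H12 medium in microplate format. Cultures were incubated 10 days under low oxygen, then given 28 h of normoxic recovery before luminescence was read. MIC is the lowest concentration giving at least a 90% luminescence reduction relative to untreated controls.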

Experiment [2] relates to Mycobacterium tuberculosis. The experiment can be described thus: Antibacterial activity against multidrug-resistant Mycobacterium tuberculosis H37Rv carrying luxAB at 128 uM incubated for 10 days under low oxygen followed by 28 hrs normoxic recovery by low-oxygen-recovery assay relative to control.
Experiment [3] has as its system Mycobacterium tuberculosis. The experiment in a line: Antibacterial activity against isoniazid-resistant Mycobacterium tuberculosis after 7 days by microplate alamar blue assay. The note with it: 168 h. The procedure, abridged: (§1)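 Microplate alamar blue assay in 7H12 medium against M. tuberculosis H37Rv ATCC 27294 and against rifampicin-, isoniazid-, streptomycin- and kanamycin-resistant Mtb strains. Bacteria were incubated with test samples for 7 days, then fluorescence was read. MIC is the lowest concentration giving at least a 90% fluorescence reduction relative to untreated controls.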
In general terms: Alamar Blue is a resazurin reagent that responds to reducing activity.

Experiment [4] relates to Mycobacterium tuberculosis. The experiment in a line: Antibacterial activity against clofazimine-resistant Mycobacterium tuberculosis after 7 days by microplate alamar blue assay. As to conditions: 168 h.
For experiment [5], the system named is Mycobacterium tuberculosis. The experiment can be described thus: Antibacterial activity against kanamycin-resistant Mycobacterium tuberculosis after 7 days by microplate alamar blue assay. As to conditions: 168 h. In a few lines: as §1
In experiment [6] the test system is Mycobacterium tuberculosis. The experiment in a line: Antibacterial activity against rifampicin-resistant Mycobacterium tuberculosis after 7 days by microplate alamar blue assay. The note with it: 168 h.
Experiment [7] has as its system Mycobacterium tuberculosis. The experiment in a line: Antibacterial activity against streptomycin-resistant Mycobacterium tuberculosis after 7 days by microplate alamar blue assay. The note with it: 168 h.

In brackets after ≈: the same amount, converted by molar mass.

For orientation: MIC means the lowest concentration that inhibits growth of the organism. The low end stands for inhibition by little substance, the high end for a need for much substance. In general, inhibition refers to the change of the read-out against control, counted positive when it falls. A high value points to a response far below the control. On to `COc1ccc(Cn2nnc3c(-c4ccco4)ncnc32)cc1`, for which the MIC in experiment [1] is above 128 µM. In addition, the inhibition at 128 µM in experiment [2] came to 61%.

In the case of `COc1ccc(Cn2ncc3c(-c4ccco4)ncnc32)cc1`, in experiment [1], the MIC is above 128 µM. In addition, at 128 µM the inhibition in experiment [2] was 60%.

As to `COc1ccc(Cn2ccc3c(-c4ccco4)ncnc32)cc1`, the MIC in experiment [3] is 0.13 µM (≈ 0.0397 µg/mL); in experiment [4] it was 0.16 µM (≈ 0.0489 µg/mL); in experiment [5], 0.1 µM (≈ 0.0305 µg/mL); in experiment [1] it was above 128 µM; in experiment [6] it was 0.14 µM (≈ 0.0427 µg/mL); in experiment [7] it was 0.18 µM (≈ 0.055 µg/mL). This compound yielded an inhibition at 128 µM in experiment [2] of 82%.

With `COc1ccc(Cn2ccc3c(-c4cccs4)ncnc32)cc1`, the MIC amounted to 0.14 µM (≈ 0.045 µg/mL) in experiment [3]; 0.18 µM (≈ 0.0579 µg/mL) in experiment [4]; 0.12 µM (≈ 0.0386 µg/mL) in experiment [5]; 60 µM (≈ 19.3 µg/mL) in experiment [1]; 0.13 µM (≈ 0.0418 µg/mL) in experiment [6]; 0.26 µM (≈ 0.0836 µg/mL) in experiment [7].

Turning to `COc1ccc(Cn2ccc3c(-c4ccco4)nc(Cl)nc32)cc1`, the MIC in experiment [3] is 0.12 µM (≈ 0.0408 µg/mL); in experiment [4], 0.06 µM (≈ 0.0204 µg/mL); in experiment [5], 0.1 µM (≈ 0.034 µg/mL); in experiment [1], above 128 µM; in experiment [6], 0.1 µM (≈ 0.034 µg/mL); in experiment [7] it was 0.08 µM (≈ 0.0272 µg/mL). In experiment [2], this compound had an inhibition at 128 µM of 88%.

In the case of `COc1ccc(Cn2ccc3c(-c4cccs4)nc(Cl)nc32)cc1`, the MIC in experiment [3] was 0.09 µM (≈ 0.032 µg/mL); in experiment [4], below 0.05 µM; in experiment [5], 0.08 µM (≈ 0.0285 µg/mL); in experiment [1] it was 120 µM (≈ 42.7 µg/mL); in experiment [6] it was 0.14 µM (≈ 0.0498 µg/mL); in experiment [7], 0.06 µM (≈ 0.0214 µg/mL).

In the case of `COc1ccc(Cn2ccc3c(-c4ccco4)nc(OC)nc32)cc1`, the MIC in experiment [3] was found to be 0.09 µM (≈ 0.0302 µg/mL); in experiment [4], 0.07 µM (≈ 0.0235 µg/mL); in experiment [5], 0.1 µM (≈ 0.0335 µg/mL); in experiment [1], 87 µM (≈ 29.2 µg/mL); in experiment [6] it was 0.09 µM (≈ 0.0302 µg/mL); in experiment [7], 0.09 µM (≈ 0.0302 µg/mL).

As for `COc1ccc(Cn2cnc3c(-c4ccco4)ncnc32)cc1`, in experiment [1], the MIC was above 128 µM. For the same compound, the inhibition at 128 µM in experiment [2] came to 88%.

As for `COc1ccc(Cn2cnc3c(-c4ccco4)nc(Cl)nc32)cc1`, the MIC in experiment [3] was 0.15 µM (≈ 0.0511 µg/mL); in experiment [4], 0.47 µM (≈ 0.16 µg/mL); in experiment [5] it was 0.16 µM (≈ 0.0545 µg/mL); in experiment [1], above 128 µM; in experiment [6] it was 0.15 µM (≈ 0.0511 µg/mL); in experiment [7], 0.56 µM (≈ 0.191 µg/mL). In addition, the inhibition at 128 µM in experiment [2] was 82%.

Take `NNC(=O)c1ccncc1` [ISONIAZID]: the MIC in experiment [3] is above 8 µM; in experiment [5] it was 0.39 µM (≈ 0.0535 µg/mL); in experiment [6], 0.25 µM (≈ 0.0343 µg/mL); in experiment [7], 0.24 µM (≈ 0.0329 µg/mL).

Turning to `COc1c(N2C[C@@H]3CCCN[C@@H]3C2)c(F)cc2c(=O)c(C(=O)O)cn(C3CC3)c12` [MOXIFLOXACIN], the MIC in experiment [3] was 0.3 µM (≈ 0.12 µg/mL); in experiment [5], 0.34 µM (≈ 0.136 µg/mL).

As to `O=[N+]([O-])c1cn2c(n1)OC[C@@H](OCc1ccc(OC(F)(F)F)cc1)C2` [PRETOMANID], the MIC in experiment [3] worked out at 0.07 µM (≈ 0.0251 µg/mL); in experiment [4] it was 0.54 µM (≈ 0.194 µg/mL); in experiment [5] it was 0.22 µM (≈ 0.079 µg/mL); in experiment [6], 0.17 µM (≈ 0.0611 µg/mL); in experiment [7] it was 0.1 µM (≈ 0.0359 µg/mL).

As to `CO[C@H]1/C=C/O[C@@]2(C)Oc3c(C)c(O)c4c(O)c(c(/C=N/N5CCN(C)CC5)c(O)c4c3C2=O)NC(=O)/C(C)=C\C=C\[C@H](C)[C@H](O)[C@@H](C)[C@@H](O)[C@@H](C)[C@H](OC(C)=O)[C@@H]1C` [RIFAMPIN], the MIC in experiment [3] was 0.02 µM (≈ 0.0165 µg/mL); in experiment [4] it was 0.02 µM (≈ 0.0165 µg/mL); in experiment [5], 0.02 µM (≈ 0.0165 µg/mL); in experiment [6], above 4 µM; in experiment [7], 0.04 µM (≈ 0.0329 µg/mL).

As for `CN[C@@H]1[C@H](O[C@H]2[C@H](O[C@H]3[C@H](O)[C@@H](O)[C@H](N=C(N)N)[C@@H](O)[C@@H]3N=C(N)N)O[C@@H](C)[C@]2(O)C=O)O[C@@H](CO)[C@H](O)[C@H]1O` [STREPTOMYCIN], the MIC was 0.13 µM (≈ 0.0756 µg/mL) in experiment [3]; 0.33 µM (≈ 0.192 µg/mL) in experiment [4]; 0.98 µM (≈ 0.57 µg/mL) in experiment [5]; 0.21 µM (≈ 0.122 µg/mL) in experiment [6]; above 16 µM in experiment [7].
